Experimental findings from ChEMBL document CHEMBL4130442, “Design, synthesis and structure-activity relationship studies of a focused library of pyrimidine moiety with anti-proliferative and anti-metastasis activities in triple negative breast cancer” (Eur J Med Chem, 2017) are described below.

Data set [1] deals with MDA-MB-231. As to the kind of experiment: Induction of autophagy in human MDA-MB-231 cells assessed as change in Beclin-1 protein level at 2.5 uM incubated for 24 hrs in presence of control siRNA by Western blot method relative to untreated control. The format is functional. The method in brief: (§1)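 MDA-MB-231 cells were exposed for 24 h. Adherent and floating cells were pooled and lysed for 1 h at 4 °C in 50 mM Hepes pH 7.4 with 1% Triton X-100, orthovanadate, NaF, EDTA, PMSF, aprotinin and leupeptin. After 12,000 rpm clearing, equal protein was run on 10-15% SDS-PAGE and blotted to PVDF. Detection used HRP-ECL, with β-actin as loading control and densitometric quantification.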
(A western blot detects proteins with antibodies after separation by electrophoresis.)

Data set [2] relates to MDA-MB-231. Put plainly: Effect on total Akt protein level in human MDA-MB-231 cells at 2.5 uM incubated for 24 hrs in presence of control siRNA by Western blot relative to untreated control. The format is ADME, cell-based. The conditions noted are these: mda-mb-231, 24 h. Summed up:
as §1

The test system of data set [3] is MDA-MB-231. Put plainly: Induction of autophagy in human MDA-MB-231 cells assessed as change in p62 protein level at 10 uM incubated for 24 hrs by Western blot method relative to untreated control. Type of data set: functional. Summed up: as §1
Data set [4] deals with MDA-MB-231. Put plainly: Induction of autophagy in human MDA-MB-231 cells assessed as change in p62 protein level at 2.5 uM incubated for 24 hrs by Western blot method relative to untreated control. The format is functional. The method in brief: as §1
The target in data set [5] is T1, Platelet-derived growth factor receptor beta (Homo sapiens, UniProt P09619). Put plainly: Inhibition of PDGFRbeta in human MDA-MB-231 cells assessed as Akt Ser473 phosphorylation level at 5 uM incubated for 24 hrs by Western blot relative to untreated control. Type of data set: cell-based. The method in brief: (§2)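 Cells were treated 24 h at several concentrations. Pooled adherent and floating cells were lysed in Hepes 50 mM pH 7.4 / 1% Triton X-100 buffer with vanadate, NaF, EDTA, PMSF, aprotinin and leupeptin. Equal protein was run on 10-15% SDS-PAGE and blotted to PVDF. PDGFR-β-AKT-ULK1 pathway phospho-proteins were probed and detected by ECL, with β-actin as loading control.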

Data set [6] relates to MDA-MB-231. Put plainly: Induction of autophagy in human MDA-MB-231 cells assessed as change in LC3-2 protein level at 2.5 uM incubated for 24 hrs in presence of control siRNA by Western blot method relative to untreated control. The format is functional. The method in brief:
(§3)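 Before treatment, MDA-MB-231 cells were transfected with control or PDGFR-β siRNA, then exposed to 2.5 μM compound for 24 h. Lysates of pooled adherent and floating cells were immunoblotted (10-15% SDS-PAGE, PVDF, ECL) for PDGFR-β-AKT-ULK1 autophagy signalling markers, with β-actin as loading control.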

Data set [7] deals with T1, Platelet-derived growth factor receptor beta. Put plainly: Inhibition of PDGFRbeta in human MDA-MB-231 cells assessed as C-Raf Ser338 phosphorylation level at 2.5 uM incubated for 24 hrs in presence of PDGFRbeta siRNA by Western blot relative to untreated control. The format is cell-based.
In data set [8] the test system is MDA-MB-231. Put plainly: Induction of apoptosis in human MDA-MB-231 cells assessed as change in cleaved caspase-3 protein level at 2.5 uM incubated for 24 hrs by Western blot method relative to untreated control. Type of data set: functional. The method in brief:
as §1

Data set [9] has as its system MDA-MB-468. Put plainly: Antiproliferative activity against human MDA-MB-468 cells incubated for 24 hrs by MTT assay. Type of data set: functional, cell-based. As to conditions: MDA-MB-468, 24 h.
Data set [10] has as its system MDA-MB-231. Put plainly: Effect on total PDGFRbeta protein level in human MDA-MB-231 cells at 2.5 uM incubated for 24 hrs by Western blot relative to untreated control. As to conditions: mda-mb-231, 24 h. The format is ADME, cell-based. Summed up:
as §1

The target in data set [11] is T1, Platelet-derived growth factor receptor beta. Put plainly: Inhibition of PDGFRbeta in human MDA-MB-231 cells assessed as ULK Ser317 phosphorylation level at 5 uM incubated for 24 hrs by Western blot relative to untreated control. Type of data set: cell-based. Summed up:
as §2

Data set [12] concerns the target Mitogen-activated protein kinase; ERK1/ERK2 (Homo sapiens) (UniProt P27361+P28482). As to the kind of experiment: Inhibition of ERK1/2 in human MDA-MB-231 cells assessed as ERK1/2 Thr202/Tyr204 phosphorylation level at 5 uM incubated for 24 hrs in presence of PDGFRbeta siRNA by Western blot relative to untreated control. Type of data set: cell-based.
Data set [13] has as its system MDA-MB-231. As to the kind of experiment: Effect on total mTOR protein level in human MDA-MB-231 cells at 10 uM incubated for 24 hrs by Western blot relative to untreated control. The format is ADME, cell-based. As to conditions: mda-mb-231, 24 h. Summed up:
as §1

The target of data set [14] is T1, Platelet-derived growth factor receptor beta. Put plainly: Inhibition of PDGFRbeta in human MDA-MB-231 cells assessed as Akt Thr305 phosphorylation level at 2.5 uM incubated for 24 hrs in absence of PDGFRbeta siRNA by Western blot relative to untreated control. The format is cell-based. The method in brief: (§4)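 Cells were transfected with control or PDGFR-β siRNA, then treated with 2.5 μM compound for 24 h. PDGFR-β-AKT-ULK1 pathway phospho-proteins were assessed by western blot: lysis in Hepes pH 7.4 / Triton buffer, 10-15% SDS-PAGE, PVDF, ECL detection, β-actin as loading control.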

For data set [15] the target is unchanged. Put plainly: Inhibition of PDGFRbeta in human MDA-MB-231 cells assessed as C-Raf Ser259 phosphorylation level at 10 uM incubated for 24 hrs in presence of PDGFRbeta siRNA by Western blot relative to untreated control. The format is cell-based.
Data set [16] has as its system MDA-MB-231. As to the kind of experiment: Induction of apoptosis in human MDA-MB-231 cells assessed as change in cleaved caspase-3 protein level at 5 uM incubated for 24 hrs by Western blot method relative to untreated control. Type of data set: functional. The method in brief:
as §1

The test system of data set [17] is MDA-MB-231. As to the kind of experiment: Effect on total PDGFRbeta protein level in human MDA-MB-231 cells at 2.5 uM incubated for 24 hrs in presence of control siRNA by Western blot relative to untreated control. The format is ADME, cell-based. As to conditions: mda-mb-231, 24 h. The method in brief: as §1
The subject of data set [18] is MDA-MB-231. Put plainly: Induction of autophagy in human MDA-MB-231 cells assessed as change in LC3-2 protein level at 2.5 uM incubated for 24 hrs in presence of PDGFRbeta siRNA by Western blot method relative to untreated control. The format is functional. Summed up:
as §3

In data set [19] the target is T1, Platelet-derived growth factor receptor beta. Put plainly: Inhibition of PDGFRbeta in human MDA-MB-231 cells assessed as Akt Thr305 phosphorylation level at 2.5 uM incubated for 24 hrs in presence of control siRNA by Western blot relative to untreated control. Type of data set: cell-based. The method in brief:
as §4

Data set [20] has as its target Dual specificity mitogen-activated protein kinase kinase; MEK1/2 (Homo sapiens) (UniProt P36507+Q02750). Put plainly: Inhibition of MEK1/2 in human MDA-MB-231 cells assessed as MEK1/2 Ser217/221 phosphorylation level at 2.5 uM incubated for 24 hrs in presence of PDGFRbeta siRNA by Western blot relative to untreated control. Type of data set: cell-based.
The target in data set [21] is T1, Platelet-derived growth factor receptor beta. Put plainly: Inhibition of PDGFRbeta in human MDA-MB-231 cells assessed as ULK Ser555 phosphorylation level at 2.5 uM incubated for 24 hrs in presence of PDGFRbeta siRNA by Western blot relative to untreated control. The format is cell-based. The method in brief: as §4
In data set [22] the test system is MDA-MB-231. Put plainly: Inhibition of cell migration in human MDA-MB-231 cells at 2.5 to 10 uM incubated for 24 hrs by scratch wound healing assay. The format is functional, cell-based. Summed up:
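Cells were grown to confluence and the monolayer was scratched with a longitudinally cut 10 μL tip. Cells were treated with 2.5, 5.0 or 10 μM compound for 24 h and wound closure was viewed by phase-contrast microscopy.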

SMILES strings stand for the structures. The source made the active and inactive calls. No cut-off for these calls is given here.

T1 sequence (P09619 whole entry): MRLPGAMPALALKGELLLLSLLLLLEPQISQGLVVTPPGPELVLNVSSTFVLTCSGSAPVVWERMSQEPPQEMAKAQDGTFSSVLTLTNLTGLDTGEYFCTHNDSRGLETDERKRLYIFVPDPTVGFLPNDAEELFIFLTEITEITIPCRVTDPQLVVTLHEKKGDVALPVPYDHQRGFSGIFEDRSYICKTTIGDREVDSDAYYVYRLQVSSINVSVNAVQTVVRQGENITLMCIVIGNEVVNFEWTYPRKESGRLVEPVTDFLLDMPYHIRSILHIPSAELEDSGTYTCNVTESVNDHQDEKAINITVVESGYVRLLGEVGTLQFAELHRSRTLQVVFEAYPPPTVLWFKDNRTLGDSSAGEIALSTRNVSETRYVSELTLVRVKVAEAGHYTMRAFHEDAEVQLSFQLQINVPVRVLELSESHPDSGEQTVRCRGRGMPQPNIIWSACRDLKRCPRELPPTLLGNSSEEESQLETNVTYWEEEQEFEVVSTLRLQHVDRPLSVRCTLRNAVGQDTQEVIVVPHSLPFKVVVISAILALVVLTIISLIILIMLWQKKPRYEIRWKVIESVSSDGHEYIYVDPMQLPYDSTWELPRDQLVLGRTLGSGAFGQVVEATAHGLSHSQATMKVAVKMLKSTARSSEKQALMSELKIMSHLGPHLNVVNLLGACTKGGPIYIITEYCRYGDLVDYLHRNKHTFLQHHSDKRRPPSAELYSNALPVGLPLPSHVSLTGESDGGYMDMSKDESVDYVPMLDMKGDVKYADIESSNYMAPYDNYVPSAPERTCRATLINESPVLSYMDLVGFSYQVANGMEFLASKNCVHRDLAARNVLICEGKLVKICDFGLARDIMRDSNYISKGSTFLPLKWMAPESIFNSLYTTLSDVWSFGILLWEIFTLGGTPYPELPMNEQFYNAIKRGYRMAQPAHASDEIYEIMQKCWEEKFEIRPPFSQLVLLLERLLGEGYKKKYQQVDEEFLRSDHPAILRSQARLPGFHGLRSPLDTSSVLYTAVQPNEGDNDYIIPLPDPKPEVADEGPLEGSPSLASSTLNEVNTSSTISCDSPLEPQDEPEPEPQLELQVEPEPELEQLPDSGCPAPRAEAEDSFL
Chain of Mitogen-activated protein kinase; ERK1/ERK2 (Homo sapiens) (P27361 whole entry, looked up): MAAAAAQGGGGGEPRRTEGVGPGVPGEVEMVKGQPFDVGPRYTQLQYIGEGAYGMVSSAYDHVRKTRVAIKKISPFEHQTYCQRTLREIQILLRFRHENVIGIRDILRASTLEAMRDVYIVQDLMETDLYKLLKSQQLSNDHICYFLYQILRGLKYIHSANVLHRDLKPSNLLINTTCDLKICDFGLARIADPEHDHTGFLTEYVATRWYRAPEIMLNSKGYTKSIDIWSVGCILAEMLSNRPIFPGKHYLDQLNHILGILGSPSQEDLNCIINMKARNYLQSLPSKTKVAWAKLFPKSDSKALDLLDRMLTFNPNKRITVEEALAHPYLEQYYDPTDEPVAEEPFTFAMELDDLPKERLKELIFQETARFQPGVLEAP
Chain of Mitogen-activated protein kinase; ERK1/ERK2 (Homo sapiens) (P28482 whole entry, looked up): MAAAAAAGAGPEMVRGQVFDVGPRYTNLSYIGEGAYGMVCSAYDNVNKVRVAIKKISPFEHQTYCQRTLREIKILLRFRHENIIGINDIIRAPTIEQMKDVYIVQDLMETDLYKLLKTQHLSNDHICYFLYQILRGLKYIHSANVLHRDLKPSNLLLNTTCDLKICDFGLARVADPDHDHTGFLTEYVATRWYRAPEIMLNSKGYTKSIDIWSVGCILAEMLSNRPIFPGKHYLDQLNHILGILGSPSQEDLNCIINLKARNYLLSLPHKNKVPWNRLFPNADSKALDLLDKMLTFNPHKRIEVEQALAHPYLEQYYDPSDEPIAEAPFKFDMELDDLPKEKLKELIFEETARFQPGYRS
Chain of Dual specificity mitogen-activated protein kinase kinase; MEK1/2 (Homo sapiens) (P36507 whole entry, looked up): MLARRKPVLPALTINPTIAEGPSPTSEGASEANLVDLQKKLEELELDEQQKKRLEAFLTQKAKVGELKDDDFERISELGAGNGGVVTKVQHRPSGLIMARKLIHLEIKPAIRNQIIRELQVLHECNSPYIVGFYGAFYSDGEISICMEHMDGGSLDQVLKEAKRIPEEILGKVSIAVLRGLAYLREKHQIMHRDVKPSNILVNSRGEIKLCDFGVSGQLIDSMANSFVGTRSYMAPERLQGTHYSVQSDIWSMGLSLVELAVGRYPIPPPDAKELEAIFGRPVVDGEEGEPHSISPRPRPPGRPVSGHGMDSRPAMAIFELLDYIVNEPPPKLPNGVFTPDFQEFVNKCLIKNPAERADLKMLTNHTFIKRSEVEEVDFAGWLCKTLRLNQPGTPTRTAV
Chain of Dual specificity mitogen-activated protein kinase kinase; MEK1/2 (Homo sapiens) (Q02750 whole entry, looked up): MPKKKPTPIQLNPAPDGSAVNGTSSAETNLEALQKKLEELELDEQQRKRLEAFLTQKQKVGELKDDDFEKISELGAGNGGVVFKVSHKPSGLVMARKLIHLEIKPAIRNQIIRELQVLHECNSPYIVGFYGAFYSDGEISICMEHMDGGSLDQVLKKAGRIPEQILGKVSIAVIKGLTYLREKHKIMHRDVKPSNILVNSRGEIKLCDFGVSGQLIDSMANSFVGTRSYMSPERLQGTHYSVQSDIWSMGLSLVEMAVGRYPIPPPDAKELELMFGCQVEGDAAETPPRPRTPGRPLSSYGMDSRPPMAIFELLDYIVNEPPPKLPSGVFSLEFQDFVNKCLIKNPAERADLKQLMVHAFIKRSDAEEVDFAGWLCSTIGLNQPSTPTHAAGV

`COc1cccc(Nc2cc(N3CCN(C(=O)Nc4ccc(C(F)(F)F)cc4)CC3)ncn2)c1`: the “fold change (FC)” value came out at 3.54 in data set [1]; 0.86 in data set [2]; 0.55 in [3]; 0.78 in data set [4]; 0.23 in data set [5]; 2.34 in data set [6]. Moreover, the fold change (FC) in data set [7] turned out to be 0.85; in [8], 0.87; in [10], 1.8; in data set [11], 2.1; in data set [12], 1.86; in [13], 0.45. Also, the fold change (FC) in data set [14] was 0.05; in data set [15], 0.95; in data set [16], 0.88; in data set [17], 0.05; in [18], 3.01; in [19] it was 0.1. Further, the results for the fold change (FC) in data set [20] and in data set [21] were 1.12 and 3.69, respectively. For the same molecule, in data set [9], half-maximal inhibition (IC50) required 3.19 µM. In addition, the inhibition result in data set [22] is “Active”.

By IC50 is commonly meant the point on the concentration scale where inhibition reaches its midpoint. High values mean weaker potency in that assay, low ones greater potency in that assay.
